From ChEMBL document CHEMBL5038571, “Design and Synthesis of EZH2-Based PROTACs to Degrade the PRC2 Complex for Targeting the Noncatalytic Activity of EZH2” (J Med Chem, 2021)
Activity calls are given as the source filed them. The calls are words filed in the database; no cut-off is given here.

How the values were obtained:
[1] = molecular target: T1, Protein cereblon/Histone-lysine N-methyltransferase EZH2 (Homo sapiens) (UniProt Q15910+Q96SW2); test: PROTAC activity at CRBN E3 ligase/EZH2 in PRC2 complex in human LNCaP cells assessed as induction of RbAp48 degradation by measuring reduction in RbAp48 protein level at 1 uM incubated for 48 hrs by Western blot analysis; type: cell-based
T1 sequence (Q15910 whole entry, looked up): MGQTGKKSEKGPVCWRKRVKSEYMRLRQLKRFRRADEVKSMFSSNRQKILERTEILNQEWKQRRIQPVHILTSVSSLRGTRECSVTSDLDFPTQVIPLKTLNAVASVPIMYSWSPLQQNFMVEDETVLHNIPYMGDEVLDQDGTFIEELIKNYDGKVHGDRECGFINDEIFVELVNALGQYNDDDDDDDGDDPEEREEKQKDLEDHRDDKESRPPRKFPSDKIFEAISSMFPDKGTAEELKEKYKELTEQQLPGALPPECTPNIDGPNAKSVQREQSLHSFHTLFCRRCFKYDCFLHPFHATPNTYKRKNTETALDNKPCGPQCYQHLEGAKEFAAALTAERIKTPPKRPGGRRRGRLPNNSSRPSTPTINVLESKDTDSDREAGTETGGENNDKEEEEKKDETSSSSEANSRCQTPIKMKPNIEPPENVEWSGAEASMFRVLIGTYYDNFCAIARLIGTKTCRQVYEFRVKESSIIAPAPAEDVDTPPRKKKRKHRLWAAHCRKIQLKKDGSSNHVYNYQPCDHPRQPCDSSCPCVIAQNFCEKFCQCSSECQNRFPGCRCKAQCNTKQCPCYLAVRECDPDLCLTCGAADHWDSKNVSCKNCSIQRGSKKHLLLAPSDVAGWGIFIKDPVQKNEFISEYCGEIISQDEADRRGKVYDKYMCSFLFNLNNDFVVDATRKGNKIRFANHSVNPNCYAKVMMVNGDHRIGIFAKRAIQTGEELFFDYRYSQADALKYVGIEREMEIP
T1 sequence (Q96SW2 whole entry, looked up): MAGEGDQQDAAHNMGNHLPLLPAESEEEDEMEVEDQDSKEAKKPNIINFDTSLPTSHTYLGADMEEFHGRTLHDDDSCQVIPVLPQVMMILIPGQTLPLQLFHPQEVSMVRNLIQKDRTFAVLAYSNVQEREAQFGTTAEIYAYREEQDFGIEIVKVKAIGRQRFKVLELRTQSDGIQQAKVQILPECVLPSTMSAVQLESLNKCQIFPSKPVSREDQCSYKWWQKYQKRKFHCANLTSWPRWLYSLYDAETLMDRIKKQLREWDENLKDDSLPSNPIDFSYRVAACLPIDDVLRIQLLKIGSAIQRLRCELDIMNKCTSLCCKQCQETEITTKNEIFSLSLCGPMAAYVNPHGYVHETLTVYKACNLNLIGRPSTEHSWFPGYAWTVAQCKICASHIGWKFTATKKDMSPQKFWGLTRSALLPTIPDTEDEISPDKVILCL
Procedure, shortened: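 Cancer cell lines exposed to 1 μM compound for 48 h. Lysates immunoblotted (SDS-PAGE, nitrocellulose, 5% milk block, primary antibody overnight at 4 °C) for EZH2, SUZ12, EED, RbAp48 and H3K27me3. Bands quantified by densitometry and normalized to GAPDH.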

[2] = molecular target: T1, Protein cereblon/Histone-lysine N-methyltransferase EZH2 (Homo sapiens); test: PROTAC activity at CRBN E3 ligase/EZH2 in PRC2 complex in human WSUDLCL2 cells assessed as downregulation of SUZ12 expression at 1 uM pretreated with MG-132 for 4 hrs followed by compound addition and measured after 48 hrs by Western blot analysis; type: cell-based
Procedure, shortened: (§1)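 WSU-DLCL-2 cells pretreated 4 h with the named inhibitor, then compound added and incubated a further 48 h. EZH2, SUZ12, EED and RbAp48 measured by western blot (nitrocellulose transfer, skim-milk block, primary antibody overnight at 4 °C, chemiluminescent detection).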

[3] = molecular target: T1, Protein cereblon/Histone-lysine N-methyltransferase EZH2 (Homo sapiens); test: PROTAC activity at CRBN E3 ligase/EZH2 in PRC2 complex in human WSUDLCL2 cells assessed as induction of SUZ12 degradation by measuring reduction in SUZ12 protein level at 1 uM measured after 48 to 72 hrs by Western blot analysis; type: cell-based; settings: time 48-72 hrs
[4] = molecular target: T1, Protein cereblon/Histone-lysine N-methyltransferase EZH2 (Homo sapiens); test: PROTAC activity at CRBN E3 ligase/EZH2 in PRC2 complex in human SK-OV-3 cells assessed as induction of SUZ12 degradation by measuring reduction in SUZ12 protein level at 1 uM incubated for 48 hrs by Western blot analysis; type: cell-based
Procedure, shortened: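 Cells cultured in DMEM or RPMI 1640 with 10% FBS and 1% penicillin-streptomycin, 37 °C, 5% CO2; exposed to 1 μM compound for 48 h. Lysates run on SDS-PAGE and transferred to nitrocellulose. Blocked 2 h in 5% skim milk, primary antibody overnight at 4 °C, then secondary antibody. Chemiluminescent detection of PRC2 subunits and H3K27me3.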

[5] = molecular target: T1, Protein cereblon/Histone-lysine N-methyltransferase EZH2 (Homo sapiens); test: PROTAC activity at CRBN E3 ligase/EZH2 in PRC2 complex in human WSUDLCL2 cells assessed as downregulation of EED expression at 1 uM pretreated with EPZ6438 for 4 hrs followed by compound addition and measured after 48 hrs by Western blot analysis; type: cell-based; procedure, shortened: as §1
[6] = system: NCI-H1299; test: Downregulation of TACC3 mRNA expression in human NCI-H1299 cells at 10 uM incubated for 48 hrs by qRT-PCR analysis; type: functional, cell-based
Procedure, shortened: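 Cells treated 48 h. Total RNA extracted with Trizol, reverse-transcribed, and SYBR RT-qPCR run: 95 °C 30 s, then 40 cycles of 95 °C 6 s and 60 °C 20 s. mRNA normalized to the DMSO-treated group. Mean SD of three independent experiments, t-test versus DMSO.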

Activity [1]: Active | Activity [2]: inactive | Activity [3]: Active | Activity [4]: Active | Activity [5]: inactive
SMILES: CCN(c1cc(-c2ccc(CN3CCN(CCCCCCCOc4cccc5c4C(=O)N(C4CCC(=O)NC4=O)C5=O)CC3)cc2)cc(C(=O)NCc2c(C)cc(C)[nH]c2=O)c1C)C1CCOCC1 (stereo unspecified)
Activity [6]: Active
